The record followed here is ChEMBL document CHEMBL3286320, “Design, Synthesis, and Optimization of Balanced Dual NK1/NK3 Receptor Antagonists” (ACS Med Chem Lett, 2014).

pKi: −log10 of the molar value.

One assay concerns the target Substance-P receptor (Homo sapiens, UniProt P25103). As to the kind of experiment: Displacement of [125I]-Bolton Hunter-substance P from human NK1 receptor expressed in human U373MG cells. It counts as cell-based, U-373MG ATCC. The procedure, abridged:
(§1)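 Radioligand binding on membranes: NK1 on membranes from U-373MG cells, which express the receptor endogenously; NK3 on membranes from CHO cells stably expressing the recombinant human receptor.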
On the technique in general: Loss of bound radioactivity is the signal in a displacement assay; it reports binding, not function.

The target in another assay is T1, Neuromedin-K receptor (Homo sapiens, UniProt P29371).
T1 sequence (P29371 whole entry): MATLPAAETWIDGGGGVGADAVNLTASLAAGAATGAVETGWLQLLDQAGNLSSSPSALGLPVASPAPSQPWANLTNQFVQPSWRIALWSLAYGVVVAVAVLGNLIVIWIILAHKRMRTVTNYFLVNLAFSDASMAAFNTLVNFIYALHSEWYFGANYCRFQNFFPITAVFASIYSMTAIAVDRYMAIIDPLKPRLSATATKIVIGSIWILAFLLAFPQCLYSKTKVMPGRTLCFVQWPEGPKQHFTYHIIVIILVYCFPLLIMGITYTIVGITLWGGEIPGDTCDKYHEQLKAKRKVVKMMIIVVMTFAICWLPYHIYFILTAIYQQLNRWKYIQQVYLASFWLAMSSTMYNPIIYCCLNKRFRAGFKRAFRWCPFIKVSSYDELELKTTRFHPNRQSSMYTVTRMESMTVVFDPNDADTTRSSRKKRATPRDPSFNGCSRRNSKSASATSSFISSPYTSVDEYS
As to the kind of experiment: Displacement of [3H]-SR142801 from human NK3 receptor expressed in recombinant CHO cells. The class given is cell-based. The procedure, abridged: as §1

Substance-P receptor, sequence (P25103 whole entry): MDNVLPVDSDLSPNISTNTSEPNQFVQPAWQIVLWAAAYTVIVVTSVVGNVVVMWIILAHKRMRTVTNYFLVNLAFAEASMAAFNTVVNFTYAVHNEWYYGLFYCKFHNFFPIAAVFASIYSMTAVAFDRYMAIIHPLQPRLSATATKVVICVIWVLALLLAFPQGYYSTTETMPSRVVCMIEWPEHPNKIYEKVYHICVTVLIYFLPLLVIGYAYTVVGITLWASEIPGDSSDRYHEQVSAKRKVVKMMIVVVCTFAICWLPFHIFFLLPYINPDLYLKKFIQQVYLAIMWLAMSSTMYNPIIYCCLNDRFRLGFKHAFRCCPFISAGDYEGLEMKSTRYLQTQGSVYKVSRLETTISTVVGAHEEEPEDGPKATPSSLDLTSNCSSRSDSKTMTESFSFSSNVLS

Turning to `CN1C(=O)OC2(CCN(CC[C@](C)(C(=O)N[C@H](Cc3ccccc3)C(=O)NCCN)c3ccc(Cl)c(Cl)c3)CC2)c2cc(F)ccc21`, the negative logarithm of the Ki (pKi) – broadly, the negative decadic logarithm of the Ki, by convention in mol/L – on Substance-P receptor was 6.20; on Neuromedin-K receptor it was 5.70.
For `CN1C(=O)OC2(CCN(CCC[C@H](C(=O)N(C)[C@@H](Cc3ccccc3)C(=O)NCCN)c3ccc(Cl)c(Cl)c3)CC2)c2cc(F)ccc21` the same measures were 6.40 and 5.20.
Turning to `CN1C(=O)OC2(CCN(CC[C@H](C(=O)N(C)[C@@H](Cc3ccccc3)C(=O)NCCN)c3ccc(Cl)c(Cl)c3)CC2)c2cc(F)ccc21`, the pKi was 6.70 at Substance-P receptor and 5.90 on Neuromedin-K receptor.
Regarding `CN1C(=O)OC2(CCN(CC[C@@H](C(=O)N(C)[C@H](C(=O)NCCN)c3ccccc3)c3ccc(Cl)c(Cl)c3)CC2)c2cc(F)ccc21` (racemic), the pKi at Substance-P receptor was 6.20; at Neuromedin-K receptor, 5.60.
Take `CN1C(=O)OC2(CCN(CC[C@@](C)(C(=O)N(C)[C@H](Cc3ccccc3)C(=O)NCCCN)c3ccc(Cl)c(Cl)c3)CC2)c2cc(F)ccc21`: the results for the pKi on Substance-P receptor and at Neuromedin-K receptor were 8.40 and 7.60, respectively.
The matching figures for `CN1C(=O)OC2(CCN(CC[C@@H](C(=O)N(C)[C@@H](Cc3ccccc3)C(=O)NCCN)c3ccc(Cl)c(Cl)c3)CC2)c2cc(F)ccc21` (mixture of isomers): 6.90 and 5.80.
As to `CNCCNC(=O)[C@@H](Cc1ccccc1)NC(=O)[C@](C)(CCN1CCC2(CC1)OC(=O)N(C)c1ccc(F)cc12)c1ccc(Cl)c(Cl)c1`, the pKi on Substance-P receptor was 7.80; on Neuromedin-K receptor, 7.70.
The matching figures for `CN1C(=O)OC2(CCN(CCC[C@@](C)(C(=O)N[C@H](C(=O)NCCN)c3ccccc3)c3ccc(Cl)c(Cl)c3)CC2)c2cc(F)ccc21`: 6.50 and 6.10.
The matching figures for `CN1C(=O)OC2(CCN(CC[C@](C)(C(=O)N[C@@H](Cc3ccccc3)C(=O)NCCN)c3ccc(Cl)c(Cl)c3)CC2)c2cc(F)ccc21`: 6.40 and 5.00.
Consider `CN1C(=O)OC2(CCN(CC[C@@](C)(C(=O)N[C@H](Cc3ccccc3)C(=O)NCCO)c3ccc(Cl)c(Cl)c3)CC2)c2cc(F)ccc21`, for which the negative logarithm of the Ki (pKi) at Substance-P receptor is 7.50; at Neuromedin-K receptor, 8.60.
For `CN1C(=O)OC2(CCN(CCC[C@@H](C(=O)N(C)[C@@H](Cc3ccccc3)C(=O)NCCN)c3ccc(Cl)c(Cl)c3)CC2)c2cc(F)ccc21` the same measures were 7.30 and 5.40.
As for `CN(C)CCNC(=O)[C@@H](Cc1ccccc1)NC(=O)[C@](C)(CCN1CCC2(CC1)OC(=O)N(C)c1ccc(F)cc12)c1ccc(Cl)c(Cl)c1`, the pKi on Substance-P receptor is 7.40; on Neuromedin-K receptor it was 7.50.
The matching figures for `CN1C(=O)OC2(CCN(CC[C@@](C)(C(=O)N[C@@H](Cc3ccccc3)C(=O)NCCN)c3ccc(Cl)c(Cl)c3)CC2)c2cc(F)ccc21`: 6.90 and 7.20.
As for `CN1C(=O)OC2(CCN(CC[C@@](C)(C(=O)N[C@H](C(=O)NCCN)c3ccccc3)c3ccc(Cl)c(Cl)c3)CC2)c2cc(F)ccc21`, the pKi at Substance-P receptor was 6.60; at Neuromedin-K receptor, 7.40.
As for `CN(C)CCNC(=O)[C@@H](Cc1ccccc1)NC(=O)[C@](C)(CCCN1CCC2(CC1)OC(=O)N(C)c1ccc(F)cc12)c1ccc(Cl)c(Cl)c1`, the pKi on Substance-P receptor was 7.70; at Neuromedin-K receptor it was 6.00.
Consider `CN1C(=O)OC2(CCN(CC[C@@](C)(C(=O)N[C@H](Cc3ccccc3)C(=O)NCCN)c3ccc(Cl)c(Cl)c3)CC2)c2cc(F)ccc21`, for which the values for the pKi on Substance-P receptor and at Neuromedin-K receptor were 7.70 and 7.30, respectively.
Turning to `CN1C(=O)OC2(CCN(CC[C@@](C)(C(=O)N(C)[C@H](Cc3ccccc3)C(=O)NCCN)c3ccc(Cl)c(Cl)c3)CC2)c2cc(F)ccc21`, the pKi was 8.60 on Substance-P receptor and 8.10 on Neuromedin-K receptor.
For `CN1C(=O)OC2(CCN(CCC[C@@](C)(C(=O)N[C@H](Cc3ccccc3)C(=O)NCCO)c3ccc(Cl)c(Cl)c3)CC2)c2cc(F)ccc21` the same measures were 7.80 and 6.90.
The matching figures for `CN1C(=O)OC2(CCN(CCC[C@@](C)(C(=O)N[C@H](Cc3ccccc3)C(=O)NCCN)c3ccc(Cl)c(Cl)c3)CC2)c2cc(F)ccc21`: 7.20 and 5.80.
